An excerpt weighted towards active compounds, which were near 3.1% of everything screened.
Yeast lifespan up – yeast lifespan extension | S. cerevisiae growth with nicotinamide, OD615; deaD strain in restrictive glucose medium | inhibition of the nicotinamide effect, % at 10 µM | actives 0.68% (n = 130,000) | AID 775;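 active means inhibition above a set limit, placed 3 SD over the median of all compounds, cut at about 26% in these data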
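Material: Modified budding yeast, DeaD strain | Medium: Restrictive glucose medium | Probe or stimulus: 1.5 mM nicotinamide | Dosing: Single dose 10 µM compound, 0.25% DMSO | Times: 48 h at 30 °C | Technique: OD615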
INS promoter inh – TRM-6 insulin promoter activity inhibition. TRM-6 cells, insulin promoter-eGFP reporter, imaging; reporter expression induced with tamoxifen. inhibition, % at 2 µM. actives 0.9% (n = 130,000);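 active means inhibition above the mean plus 3 SD, with well images judged a real hit on visual review, cut at about 60% in these data, passing the limit was not always enough; inconclusive means inhibition over the cutoff but images rejected on review; inactive means inhibition not above the cutoff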
Yeast growth inh – reduces growth of yeast BB579 in restrictive medium; S. cerevisiae BB579 growth, OD615, 48 h; inhibition, % at 10 µM; actives 0.51% (n = 140,000);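 active means inhibition above a set limit, 3 SD over the mean compound inhibition, cut at about 44% in these data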
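Test system: S. cerevisiae DeaD strain BB579 yeast; Medium: restrictive CSMM-D medium; Compound: one dose, 10 µM compound with 0.25% DMSO; Incubation: 4 h cell preincubation, 48 h compound exposure, 30 °C humidified; Signal: OD at 615 nm; Benchmarks: amphotericin B at 10 µg/mL as positive control.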
RAM inhibit – yeast RAM network inhibition; S. cerevisiae dse1pr::URA3 reporter, 5-FOA growth OD615, 2 d; analog-sensitive cbk1-as2 kinase mutant strain; inhibition, % at 50 µM; actives 1.8% (n = 190,000);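 active means inhibition above a set limit, 3 SD over mean compound inhibition, cut at about 8.4% in these data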;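 further: inhibition rescues growth on 5-FOA so higher OD means more RAM inhibition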
Insulin prom up – MIN6 insulin promoter up-regulation. MIN6 insulin promoter-GFP reporter, high-content imaging; active compounds read high. z-score at 5 µM. actives 0.3% (n = 190,000);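 active means z-score above 3 at 5 µM with at least 500 cells counted in the well; inconclusive means wells under 500 cells, flagged as cytotoxic or low count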
Of the large screens only hits and unclear results are named; the others gave an inactive call.

CCN(CC)C(=O)CSc1nc(-c2cccs2)cc(-c2cccs2)c1C#N	RAM inhibit 8.4 (no result: Yeast lifespan up, Insulin prom up)
Cn1c(=O)n(C)c2cc(NC(=O)COc3ccc(Cl)cc3)ccc21	Insulin prom up 3.02 (no result: Yeast lifespan up, Yeast growth inh)
CCC(=O)Oc1c(S(=O)(=O)c2ccc(C)cc2)c(C)nn1C(C)(C)C	none (no result: INS promoter inh)
O=C(NCc1cccs1)C12CC3CC(CC(C3)C1)C2	INS promoter inh 82 (no result: Yeast lifespan up, Yeast growth inh)
CC(/C=C1\SC(=S)N(NS(=O)(=O)c2ccccc2)C1=O)=C\c1ccccc1	none (no result: Yeast lifespan up, INS promoter inh, Yeast growth inh, RAM inhibit)
CC(=O)Nc1ccc2nc(-c3ccccc3)cn2c1	none
O=C(Nc1nc(-c2ccccn2)cs1)c1ncc(Cl)c(Cl)c1Cl	Yeast growth inh 59
CN(C)c1ccc(N=Nc2ccc(S(=O)(=O)O)cc2)c2ccccc12	RAM inhibit 10 (no result: Yeast lifespan up, Yeast growth inh)
CCCCC#Cc1ccccc1CC(=O)Nc1ccccc1	none
NC(=O)NC(=O)COC(=O)/C=C/c1cccs1	none (no result: Yeast lifespan up, INS promoter inh, Yeast growth inh, RAM inhibit)
CC1(C)CC(=O)c2sc(NS(=O)(=O)c3ccccc3)nc2C1	none (no result: Yeast lifespan up, INS promoter inh, Yeast growth inh)
COc1cc(-c2nnc(SCc3c(F)cccc3Cl)o2)cc(OC)c1OC	RAM inhibit 10.7
Cn1c(-c2cccc([N+](=O)[O-])c2)cnc1NCc1ccc(C#N)cc1	none (no result: Yeast lifespan up, Yeast growth inh)
Cc1ccc(CNC(=O)C2CN(S(C)(=O)=O)c3cc(Cl)ccc3O2)cc1 (configuration not stated)	none (no result: Yeast lifespan up, Yeast growth inh)
C=CCNCc1cccn1-c1sc2c(c1C#N)CCCC2	none
CCOC(=O)N1CCN(C(=O)c2ccc3nc(C)sc3c2)CC1	INS promoter inh 71
COc1cc(OC)c(NC(=O)CCCn2c(=O)oc3ccccc32)cc1Cl	RAM inhibit 11
N#Cc1c2c(c(Nc3ccccc3)n3c1nc1ccccc13)CCC2	none
O=C(/C=C/c1cccc([N+](=O)[O-])c1)NCCSc1ccccc1	none
CCC(=O)Nc1ccc(S(=O)(=O)NCCc2ccccc2)cc1	none (no result: Insulin prom up)
CN(C)c1ccc(C(=O)N/N=C/c2cc(Br)cc(Br)c2O)cc1	Insulin prom up 4.7 (no result: Yeast lifespan up, INS promoter inh, Yeast growth inh, RAM inhibit)
O=C(Nc1ccc(NC(=S)NC(=O)C(c2ccccc2)c2ccccc2)cc1)c1ccccc1	none (no result: Yeast lifespan up, Yeast growth inh, RAM inhibit, Insulin prom up)
CCN(c1ccccc1)S(=O)(=O)c1ccc(Cl)nc1	none (no result: Yeast lifespan up, Yeast growth inh)
O=C(Nc1ccccc1Cl)c1cccc(NS(=O)(=O)c2ccccc2)c1	none
Cc1[nH]n(-c2ccccc2)c(=O)c1N=Nc1cccc(S(=O)(=O)N2CCOCC2)c1	none (no result: INS promoter inh)
O=C(NC(c1ccccc1)c1ccccc1)c1cccc(S(=O)(=O)NCc2ccccc2)c1	RAM inhibit 8.6 (no result: INS promoter inh)
Cc1ccc(Cn2c(O)c(N=O)c3ccccc32)cc1	none (no result: Yeast lifespan up, Yeast growth inh)
O=C(N1CCN(c2ccccc2F)CC1)C1(c2cccs2)CCOCC1	none (no result: INS promoter inh)
CC(C)(C)c1ccc(-n2nc(C#N)c(Cl)cc2=O)cc1	none (no result: Yeast lifespan up, INS promoter inh, Yeast growth inh)
COc1cccc(-c2cc(C(F)(F)F)nc(NCc3ccco3)n2)c1	RAM inhibit 8.9
Oc1ccc2ccccc2c1C=Nc1ccccc1-c1nc2ccccc2[nH]1	Yeast lifespan up 39
O=C(CCSc1nnc(-c2ccncc2)o1)Nc1ccc(Cl)cc1	Yeast growth inh 86 (no result: INS promoter inh)
CC(C)(C)N(Cc1ccccc1)C(=O)c1ccc(Cl)cc1[N+](=O)[O-]	none (no result: Yeast lifespan up, INS promoter inh, Yeast growth inh)
Nc1c(C(=O)NCCN2CCOCC2)c2nc3ccccc3nc2n1-c1ccccc1	none (no result: INS promoter inh, Insulin prom up)
CC(C)CSC1=NSC2=NC(=O)/C(=C\c3coc4ccccc4c3=O)C(=N)N12	RAM inhibit 9.0 (no result: Yeast lifespan up, Yeast growth inh)
COc1ccc2nc(SC)cc(C)c2c1	none (no result: Yeast lifespan up, INS promoter inh, Yeast growth inh, RAM inhibit)
O=C(Cn1nc(-c2ccccc2)ccc1=O)NCCCN1CCOCC1	none (no result: Yeast lifespan up, INS promoter inh, Yeast growth inh, RAM inhibit)
N#Cc1c(SCC(N)=O)nsc1SCc1ccc(Cl)cc1	RAM inhibit 9.2
O=C(NCc1cccnc1)c1ccc(S(=O)(=O)N2CCCCC2)cc1	Yeast lifespan up 115
c1ccc2nc3ccccc3nc2c1	Yeast growth inh 60
Cc1cc(-c2ccccc2)nc(Oc2cccc(C(F)(F)F)c2)c1S(C)(=O)=O	none
CCn1c(SCC(=O)Nc2nc3ccccc3s2)nnc1-c1ccc(OC)cc1	RAM inhibit 9.8
Cc1cccc(N(Cc2cc3ccccc3[nH]c2=O)S(=O)(=O)c2ccccc2)c1	none
CN(CC(=O)N1CCCCC1)S(=O)(=O)c1cccc2cccnc12	INS promoter inh 86

Bioassay records: PubChem BioAssay, several laboratories
